The results in this text go back to ChEMBL document CHEMBL3352557, “Design, synthesis and antimycobacterial activity of various 3-(4-(substitutedsulfonyl)piperazin-1-yl)benzo[d]isoxazole derivatives” (Eur J Med Chem, 2014).

Usually MIC stands for the lowest concentration that inhibits growth of the organism. Read a low MIC as greater potency. A word on the IC50: it is the midpoint of a concentration-inhibition curve.

The subject of data set [1] is Mycobacterium tuberculosis. In words: Antimycobacterial activity against Mycobacterium tuberculosis H37Rv ATCC 27294 after 7 days by MABA method. It counts as functional. Particulars: H37Rv ATCC 27294, 168 h. Summed up:
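Two-fold serial dilutions in Middlebrook 7H9GC medium, final 50 to 0.78 µg/mL (DMSO stocks), inoculum 2 × 10^5 CFU/mL. Incubated at 37 °C for 7 days, then 10% Tween 80 and Alamar Blue added and incubated 24 h at 37 °C. Blue read as no growth, pink as growth. MIC is the lowest concentration preventing the blue-to-pink change. Isoniazid and rifampin served as positive controls.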
In general terms: Alamar Blue is a resazurin reagent that responds to reducing activity.

Data set [2] can be described thus: Selectivity index, ratio of IC50 for mouse RAW264.7 cells to MIC for Mycobacterium tuberculosis H37Rv ATCC 27294. It counts as toxicity. Particulars: read-out: Selectivity Index.
The next data set relates to RAW264.7. In words: Cytotoxicity against mouse RAW264.7 cells assessed as inhibition of cell growth after 72 hrs by MTT assay. It counts as cell-based. Particulars: RAW264.7, 72 h. Put shortly: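 Mouse macrophage RAW 264.7 cells exposed to compound for 72 h. Viability was read as cellular conversion of MTT to formazan using a non-radioactive cell proliferation kit, and IC50 was taken from this.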
For orientation: Tetrazolium assays rely on reduction of a dye to a coloured formazan, in cell work by metabolically active cells.

A short description of data set [3]: Cytotoxicity against mouse RAW264.7 cells assessed as inhibition of cell growth at 50 ug/mL after 72 hrs by MTT assay. Particulars: read-out: GI. It counts as cell-based. Summed up: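 RAW 264.7 mouse macrophage line treated at 50 µg/mL for 72 h. Viability was scored by cellular reduction of MTT to a formazan product in a non-radioactive cell proliferation assay.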

Data set [4] relates to Mycobacterium tuberculosis. In words: Antimycobacterial activity against Mycobacterium tuberculosis H37Rv ATCC 27294 assessed as inhibition of cell growth at 6.25 ug/mL after 7 days by MABA method. Particulars: H37Rv ATCC 27294, 168 h, read-out: GI. Format: functional.
For data set [5], the system named is Mycobacterium tuberculosis. In words: Antimycobacterial activity against Mycobacterium tuberculosis H37Rv ATCC 27294 assessed as inhibition of cell growth at 3.125 ug/mL after 7 days by MABA method. It counts as functional. Particulars: H37Rv ATCC 27294, 168 h, read-out: GI.

Converted amounts (≈) assume the structure as drawn.

Consider `O=S(=O)(c1ccccc1)N1CCN(c2noc3cc(Cl)ccc23)CC1`, for which the MIC in data set [1] came out at 25 µg/mL (≈ 66.2 µM).
The same measure, in the same setting: the figure for `O=S(=O)(c1ccccc1)N1CCN(c2noc3cccc(Cl)c23)CC1` is 25 µg/mL (≈ 66.2 µM).
`O=S(=O)(c1ccc(OC(F)(F)F)cc1)N1CCN(c2noc3ccccc23)CC1` displayed a minimum inhibitory concentration (MIC) in data set [1] of over 50 µg/mL.
Consider `Clc1cccc2c(N3CCNCC3)noc12`, for which, in data set [1], the MIC came to 25 µg/mL (≈ 105 µM).
The same measure, in the same setting: the figure for `NNC(=O)c1ccncc1` [ISONIAZID] is 0.36 µg/mL (≈ 2.63 µM).
Still for that read-out and setting: the figure for `O=[N+]([O-])c1ccc(S(=O)(=O)N2CCN(c3noc4cc(Cl)ccc34)CC2)cc1` is 25 µg/mL (≈ 59.1 µM); for `CS(=O)(=O)N1CCN(c2noc3cc(Cl)ccc23)CC1` it is over 50 µg/mL; for `O=S(=O)(c1ccc(Br)cc1)N1CCN(c2noc3cc(Cl)ccc23)CC1` it is over 50 µg/mL.
For the molecule `O=S(=O)(c1ccc(OC(F)(F)F)cc1)N1CCN(c2noc3cccc(Cl)c23)CC1`, the selectivity ratio in data set [2] came out at 4.74. In the data set on RAW264.7, the IC50 was 59.3 µg/mL (≈ 128 µM). Also, the MIC in data set [1] came to 12.5 µg/mL (≈ 27.1 µM). Further, in data set [3], the inhibition at 72 h, 50 ug/mL is 42.2%.
`O=[N+]([O-])c1ccc(S(=O)(=O)N2CCN(c3noc4cccc(Cl)c34)CC2)cc1`: the lowest concentration to inhibit growth in data set [1] (MIC) was 50 µg/mL (≈ 118 µM).
The same measure, in the same setting: the figure for `O=S(=O)(c1ccc(OC(F)(F)F)cc1)N1CCN(c2noc3c(Cl)cccc23)CC1` is over 50 µg/mL.
Consider `Clc1ccc2c(N3CCNCC3)noc2c1`, for which the selectivity ratio in data set [2] came to 8.29. Besides, the IC50 in the data set with RAW264.7 worked out at 104 µg/mL (≈ 436 µM). The same molecule yielded a minimal inhibitory concentration (MIC) in data set [1] of 12.5 µg/mL (≈ 52.6 µM). In addition, the inhibition at 72 h, 50 ug/mL in data set [3] was determined as 24.1%.
On the same counts, the results for `c1ccc2c(N3CCNCC3)noc2c1` are 10.8, 67.9 µg/mL (≈ 334 µM), 6.25 µg/mL (≈ 30.8 µM) and 36.8%.
In the case of `O=S(=O)(c1ccc(Br)cc1)N1CCN(c2noc3ccccc23)CC1`, inhibition of growth in data set [1] (MIC) required 50 µg/mL (≈ 118 µM).
On the same count and under the same terms, the figure for `Cc1ccc(S(=O)(=O)N2CCN(c3noc4c(Cl)cccc34)CC2)cc1` is over 50 µg/mL.
Same read-out and setting: to `Cc1ccc(S(=O)(=O)N2CCN(c3noc4ccccc34)CC2)cc1` belongs 50 µg/mL (≈ 140 µM); to `O=[N+]([O-])c1ccc(S(=O)(=O)N2CCN(c3noc4c(Cl)cccc34)CC2)cc1`, 50 µg/mL (≈ 118 µM).
On to `Cc1ccc(S(=O)(=O)N2CCN(c3noc4cccc(Cl)c34)CC2)cc1`, for which the selectivity ratio in data set [2] came out at 18.5. Also, the inhibition of growth at 6.25 µg/mL in data set [4] was found to be 99%. Moreover, the half-maximal inhibitory concentration (IC50) with RAW264.7 was 116 µg/mL (≈ 295 µM). In addition, inhibition of growth in data set [1] (MIC) required 6.25 µg/mL (≈ 15.9 µM). The inhibition at 72 h, 50 ug/mL in data set [3] worked out at 21.6%.
Take `Clc1cccc2onc(N3CCNCC3)c12`: it took 25 µg/mL (≈ 105 µM) to inhibit growth in data set [1] (MIC).
On to `O=S(=O)(c1ccccc1)N1CCN(c2noc3ccccc23)CC1`, for which the inhibition of growth at 3.125 µg/mL in data set [5] stood at 99%. The selectivity ratio in data set [2] turned out to be 137. Further, the 50% inhibitory concentration (IC50) in the data set on RAW264.7 was determined as 430 µg/mL (≈ 1250 µM). The molecule also gave a minimal inhibitory concentration (MIC) in data set [1] of 3.12 µg/mL (≈ 9.09 µM). For the same molecule, the inhibition at 72 h, 50 ug/mL in data set [3] was 5.82%.
As to `O=S(=O)(c1ccc(Br)cc1)N1CCN(c2noc3cccc(Cl)c23)CC1`, the minimum inhibitory concentration (MIC) in data set [1] is 50 µg/mL (≈ 109 µM).
Still for that read-out and setting: the figure for `O=S(=O)(c1ccccc1)N1CCN(c2noc3c(Cl)cccc23)CC1` is 25 µg/mL (≈ 66.2 µM); for `Cc1ccc(S(=O)(=O)N2CCN(c3noc4cc(Cl)ccc34)CC2)cc1` it is over 50 µg/mL.
Regarding `CS(=O)(=O)N1CCN(c2noc3ccccc23)CC1`, the selectivity ratio in data set [2] was 7.03. In addition, the IC50 in the data set with RAW264.7 was determined as 88 µg/mL (≈ 313 µM). Further, inhibition of growth in data set [1] (MIC) required 12.5 µg/mL (≈ 44.4 µM). In addition, the inhibition at 72 h, 50 ug/mL in data set [3] amounted to 28.4%.
Take `CS(=O)(=O)N1CCN(c2noc3c(Cl)cccc23)CC1`: in data set [1], the MIC was 25 µg/mL (≈ 79.2 µM).
For `O=S(=O)(c1ccc(OC(F)(F)F)cc1)N1CCN(c2noc3cc(Cl)ccc23)CC1`, the selectivity ratio in data set [2] amounted to 11. For the same molecule, the IC50 in the data set with RAW264.7 came out at 138 µg/mL (≈ 299 µM). Moreover, it took 12.5 µg/mL (≈ 27.1 µM) to inhibit growth in data set [1] (MIC). In data set [3], the inhibition at 72 h, 50 ug/mL worked out at 18.1%.
Regarding `O=S(=O)(c1ccc(Br)cc1)N1CCN(c2noc3c(Cl)cccc23)CC1`, in data set [1], it took 25 µg/mL (≈ 54.7 µM) to inhibit growth (MIC).
On the same count and under the same terms, the figure for `CO[C@H]1/C=C/O[C@@]2(C)Oc3c(C)c(O)c4c(O)c(c(/C=N/N5CCN(C)CC5)c(O)c4c3C2=O)NC(=O)/C(C)=C\C=C\[C@H](C)[C@H](O)[C@@H](C)[C@@H](O)[C@@H](C)[C@H](OC(C)=O)[C@@H]1C` [RIFAMPIN] is 1 µg/mL (≈ 1.22 µM); for `O=[N+]([O-])c1ccc(S(=O)(=O)N2CCN(c3noc4ccccc34)CC2)cc1` it is over 50 µg/mL.
The same measure, in the same setting: the figure for `CS(=O)(=O)N1CCN(c2noc3cccc(Cl)c23)CC1` is over 50 µg/mL.
